Results: ChEMBL document CHEMBL4819134, “Design, synthesis and biological evaluation of imidazopyridazine derivatives containing isoquinoline group as potent MNK1/2 inhibitors” (Bioorg Med Chem, 2021)

Assays:
[1] = system: TMD8; assay: Antiproliferative activity against human TMD8 cells assessed as reduction in cell viability incubated for 72 hrs by MTT assay; type: functional, cell-based; details: TMD8, 72 h
Method in brief: (§1)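 Lymphoma cells seeded and grown 12 h, then exposed to serial compound concentrations in medium with 1‰ DMSO, each in triplicate, for 72 h. DMSO-only control. Viability read by MTT and normalized to DMSO control. IC50 derived by Logit method, mean ± SD of three independent determinations.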

[2] = molecular target: T1, MAP kinase-interacting serine/threonine-protein kinase 2 (Homo sapiens, UniProt Q9HBH9); details: Sf21, dose 500.0 nM, time 50.0 min
Target sequence in this assay (Q9HBH9 whole entry, looked up, the tested form may be a part): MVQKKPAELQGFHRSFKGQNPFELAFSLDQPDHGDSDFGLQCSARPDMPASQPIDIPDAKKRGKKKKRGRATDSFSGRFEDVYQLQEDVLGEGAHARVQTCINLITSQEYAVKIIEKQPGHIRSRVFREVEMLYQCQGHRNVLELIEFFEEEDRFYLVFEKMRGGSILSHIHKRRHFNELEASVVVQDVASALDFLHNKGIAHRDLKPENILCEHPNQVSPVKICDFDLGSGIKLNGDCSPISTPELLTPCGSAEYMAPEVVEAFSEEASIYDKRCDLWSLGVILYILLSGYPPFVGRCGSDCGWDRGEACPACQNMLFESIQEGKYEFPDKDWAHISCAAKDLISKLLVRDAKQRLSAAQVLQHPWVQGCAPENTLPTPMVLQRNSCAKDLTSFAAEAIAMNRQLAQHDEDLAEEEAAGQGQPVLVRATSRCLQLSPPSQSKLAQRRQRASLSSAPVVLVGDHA

[3] = molecular target: T2, MAP kinase-interacting serine/threonine-protein kinase 1 (Homo sapiens, UniProt Q9BUB5); assay: Inhibition of N-terminal GST-fused human full length recombinant MNK1 (1 to 424 residues) expressed in baculovirus-infected Sf21 cells using TATKSGSTTKNR as substrate preincubated with enzyme and substrate for 10 mins followed by ATP addition and measured after 40 mins by ADP-glo luminescence assay
Target sequence in this assay (Q9BUB5 whole entry, the tested form may be a part): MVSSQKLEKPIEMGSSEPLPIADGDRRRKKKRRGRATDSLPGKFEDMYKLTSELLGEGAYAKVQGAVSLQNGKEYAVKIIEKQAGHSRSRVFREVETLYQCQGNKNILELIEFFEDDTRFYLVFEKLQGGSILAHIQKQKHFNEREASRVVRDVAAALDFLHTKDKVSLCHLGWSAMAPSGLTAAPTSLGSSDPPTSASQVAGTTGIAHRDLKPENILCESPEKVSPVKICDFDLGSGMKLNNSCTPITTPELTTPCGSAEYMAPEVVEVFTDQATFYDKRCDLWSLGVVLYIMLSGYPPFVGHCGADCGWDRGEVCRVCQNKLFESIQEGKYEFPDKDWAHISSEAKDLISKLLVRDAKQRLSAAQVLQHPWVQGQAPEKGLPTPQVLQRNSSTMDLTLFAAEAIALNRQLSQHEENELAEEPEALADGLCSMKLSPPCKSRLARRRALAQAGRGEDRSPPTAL

[4] = molecular target: T1, MAP kinase-interacting serine/threonine-protein kinase 2; assay: Inhibition of N-terminal GST-fused human full length recombinant MNK2 (1 to 465 residues) expressed in baculovirus-infected Sf21 cells using TATKSGSTTKNR as substrate preincubated with enzyme and substrate for 10 mins followed by ATP addition and measured after 40 mins by ADP-glo luminescence assay
Target sequence in this assay (Q9HBH9 whole entry, the tested form may be a part): as the sequence (Q9HBH9 whole entry, looked up, the tested form may be a part) above

[5] = system: DOHH-2; assay: Antiproliferative activity against human DOHH-2 cells assessed as reduction in cell viability incubated for 72 hrs by MTT assay; type: functional, cell-based; details: DOHH-2, 72 h; method in brief: as §1
[6] = molecular target: T2, MAP kinase-interacting serine/threonine-protein kinase 1; details: Sf21, dose 500.0 nM, time 50.0 min
Target sequence in this assay (Q9BUB5 whole entry, looked up, the tested form may be a part): as the sequence (Q9BUB5 whole entry, the tested form may be a part) above

[7] = system: TMD8; assay: Induction of apoptosis in human TMD8 cells assessed as necrotic cells at 1 uM incubated for 24 hrs by AnnexinV-FITC/PE staining based flow cytometry (reference value: 0%); type: functional
Method in brief: (§2)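 TMD-8 cells seeded at 1 × 10^5 per 2 mL well and treated 24 h at 0.25, 0.5 or 1 μM, with DMSO control. Cells washed twice in cold PBS and resuspended in binding buffer. Stained with annexin V-FITC for 15 min, then PI for 5 min, both at 37 °C in the dark. Analysed by flow cytometry.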

[8] = system: TMD8; assay: Induction of apoptosis in human TMD8 cells assessed as necrotic cells at 0.25 uM incubated for 24 hrs by AnnexinV-FITC/PE staining based flow cytometry (reference value: 0%); type: functional; method in brief: as §2
[9] = system: TMD8; assay: Induction of apoptosis in human TMD8 cells assessed as necrotic cells at 0.5 uM incubated for 24 hrs by AnnexinV-FITC/PE staining based flow cytometry (reference value: 0%); type: functional; method in brief: as §2
[10] = system: TMD8; assay: Induction of apoptosis in human TMD8 cells assessed as early apoptotic cells at 1 uM incubated for 24 hrs by AnnexinV-FITC/PE staining based flow cytometry (reference value: 4.35%); type: functional; method in brief: as §2
[11] = system: TMD8; assay: Induction of apoptosis in human TMD8 cells assessed as late apoptotic cells at 0.25 uM incubated for 24 hrs by AnnexinV-FITC/PE staining based flow cytometry (reference value: 1.44%); type: functional; method in brief: as §2
[12] = molecular target: Cyclin-dependent kinase 1 (Homo sapiens) (UniProt P06493); assay: Inhibition of CDK1 (unknown origin) at 500 nM
Cyclin-dependent kinase 1 (Homo sapiens), sequence (P06493 whole entry, looked up): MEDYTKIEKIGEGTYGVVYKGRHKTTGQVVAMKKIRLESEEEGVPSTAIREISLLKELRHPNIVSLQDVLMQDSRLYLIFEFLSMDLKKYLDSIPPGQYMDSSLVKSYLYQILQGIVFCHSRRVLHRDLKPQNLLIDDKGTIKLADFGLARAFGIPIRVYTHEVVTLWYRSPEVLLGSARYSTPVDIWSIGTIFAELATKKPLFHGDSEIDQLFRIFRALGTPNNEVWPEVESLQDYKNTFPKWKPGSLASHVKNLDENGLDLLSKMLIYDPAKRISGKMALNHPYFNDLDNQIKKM

[13] = system: TMD8; assay: Induction of apoptosis in human TMD8 cells assessed as viable cells at 0.25 uM incubated for 24 hrs by AnnexinV-FITC/PE staining based flow cytometry (reference value: 94.2%); type: functional; details: read-out: Activity; method in brief: as §2
[14] = system: TMD8; assay: Induction of apoptosis in human TMD8 cells assessed as viable cells at 1 uM incubated for 24 hrs by AnnexinV-FITC/PE staining based flow cytometry (reference value: 94.2%); type: functional; details: read-out: Activity; method in brief: as §2
[15] = molecular target: Tyrosine-protein kinase BTK (Homo sapiens) (UniProt Q06187); assay: Inhibition of BTK (unknown origin) at 500 nM
Tyrosine-protein kinase BTK (Homo sapiens), sequence (Q06187 whole entry): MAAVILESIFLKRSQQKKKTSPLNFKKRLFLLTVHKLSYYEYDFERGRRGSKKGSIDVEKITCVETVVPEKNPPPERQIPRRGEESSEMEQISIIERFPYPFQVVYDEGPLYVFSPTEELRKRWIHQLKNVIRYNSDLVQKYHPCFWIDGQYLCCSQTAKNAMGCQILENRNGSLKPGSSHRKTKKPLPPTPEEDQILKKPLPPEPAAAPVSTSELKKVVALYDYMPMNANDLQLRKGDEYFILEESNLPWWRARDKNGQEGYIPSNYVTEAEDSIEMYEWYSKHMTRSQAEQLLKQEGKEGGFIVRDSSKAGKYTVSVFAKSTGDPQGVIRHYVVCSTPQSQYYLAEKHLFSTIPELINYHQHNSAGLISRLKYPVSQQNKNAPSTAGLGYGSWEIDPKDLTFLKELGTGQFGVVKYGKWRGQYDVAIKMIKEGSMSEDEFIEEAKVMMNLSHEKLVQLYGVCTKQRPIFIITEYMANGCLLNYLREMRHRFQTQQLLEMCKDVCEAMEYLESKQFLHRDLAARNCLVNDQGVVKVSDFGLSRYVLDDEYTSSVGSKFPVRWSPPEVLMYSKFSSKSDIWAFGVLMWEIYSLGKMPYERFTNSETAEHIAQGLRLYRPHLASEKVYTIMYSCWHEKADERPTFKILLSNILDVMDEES

[16] = molecular target: T3, Interleukin-1 receptor-associated kinase 4 (Homo sapiens) (UniProt Q9NWZ3); assay: Inhibition of IRAK4 (unknown origin) at 500 nM
T3 sequence (whole entry): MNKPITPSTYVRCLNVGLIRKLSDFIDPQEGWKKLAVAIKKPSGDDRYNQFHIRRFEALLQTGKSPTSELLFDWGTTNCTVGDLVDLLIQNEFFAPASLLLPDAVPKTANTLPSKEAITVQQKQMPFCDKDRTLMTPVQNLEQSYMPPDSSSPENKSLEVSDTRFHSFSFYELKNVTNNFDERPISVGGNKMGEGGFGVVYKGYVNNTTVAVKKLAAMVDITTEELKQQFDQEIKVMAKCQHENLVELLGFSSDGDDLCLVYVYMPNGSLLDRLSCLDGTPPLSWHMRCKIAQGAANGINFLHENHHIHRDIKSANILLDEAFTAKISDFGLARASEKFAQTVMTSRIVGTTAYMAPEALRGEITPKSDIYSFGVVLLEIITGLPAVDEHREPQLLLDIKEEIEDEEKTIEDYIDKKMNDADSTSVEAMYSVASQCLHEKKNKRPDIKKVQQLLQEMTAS

[17] = molecular target: Tyrosine-protein kinase JAK1 (Homo sapiens) (UniProt P23458); assay: Inhibition of JAK1 (unknown origin) at 500 nM
Tyrosine-protein kinase JAK1 (Homo sapiens), sequence (P23458 whole entry): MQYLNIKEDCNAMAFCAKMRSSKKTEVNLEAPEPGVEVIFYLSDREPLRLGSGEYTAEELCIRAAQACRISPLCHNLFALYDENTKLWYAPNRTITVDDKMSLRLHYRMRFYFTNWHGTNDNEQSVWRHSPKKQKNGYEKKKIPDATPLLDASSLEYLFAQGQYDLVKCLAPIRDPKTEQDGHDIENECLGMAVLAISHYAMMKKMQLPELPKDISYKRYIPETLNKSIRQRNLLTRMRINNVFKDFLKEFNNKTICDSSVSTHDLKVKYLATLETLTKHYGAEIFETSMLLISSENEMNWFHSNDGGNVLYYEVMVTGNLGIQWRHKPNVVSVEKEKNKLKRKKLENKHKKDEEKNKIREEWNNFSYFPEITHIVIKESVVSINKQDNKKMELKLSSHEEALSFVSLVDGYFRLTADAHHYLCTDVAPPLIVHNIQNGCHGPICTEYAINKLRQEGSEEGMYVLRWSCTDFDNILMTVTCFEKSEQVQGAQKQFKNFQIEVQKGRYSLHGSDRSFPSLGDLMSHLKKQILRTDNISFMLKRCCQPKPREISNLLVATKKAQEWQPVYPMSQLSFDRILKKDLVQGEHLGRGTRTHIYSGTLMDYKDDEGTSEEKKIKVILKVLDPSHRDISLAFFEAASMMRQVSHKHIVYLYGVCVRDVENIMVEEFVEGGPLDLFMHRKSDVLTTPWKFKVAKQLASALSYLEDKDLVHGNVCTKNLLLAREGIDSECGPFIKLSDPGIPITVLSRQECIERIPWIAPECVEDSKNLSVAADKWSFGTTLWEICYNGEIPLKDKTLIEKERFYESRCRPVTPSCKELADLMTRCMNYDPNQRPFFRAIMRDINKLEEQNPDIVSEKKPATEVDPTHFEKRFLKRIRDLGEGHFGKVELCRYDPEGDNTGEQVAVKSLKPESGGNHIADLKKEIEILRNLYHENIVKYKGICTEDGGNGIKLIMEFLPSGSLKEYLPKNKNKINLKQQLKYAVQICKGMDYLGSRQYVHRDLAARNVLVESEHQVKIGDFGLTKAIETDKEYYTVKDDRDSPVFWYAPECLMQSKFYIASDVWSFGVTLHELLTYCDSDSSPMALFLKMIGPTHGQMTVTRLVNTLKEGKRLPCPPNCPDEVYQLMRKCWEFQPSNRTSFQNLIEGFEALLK

[18] = system: TMD8; assay: Induction of apoptosis in human TMD8 cells assessed as viable cells at 0.5 uM incubated for 24 hrs by AnnexinV-FITC/PE staining based flow cytometry (reference value: 94.2%); type: functional; details: read-out: Activity; method in brief: as §2
[19] = system: TMD8; assay: Induction of apoptosis in human TMD8 cells assessed as late apoptotic cells at 0.5 uM incubated for 24 hrs by AnnexinV-FITC/PE staining based flow cytometry (reference value: 1.44%); type: functional; method in brief: as §2
[20] = system: TMD8; assay: Induction of apoptosis in human TMD8 cells assessed as early apoptotic cells at 0.5 uM incubated for 24 hrs by AnnexinV-FITC/PE staining based flow cytometry (reference value: 4.35%); type: functional; method in brief: as §2
[21] = system: TMD8; assay: Induction of apoptosis in human TMD8 cells assessed as early apoptotic cells at 0.25 uM incubated for 24 hrs by AnnexinV-FITC/PE staining based flow cytometry (reference value: 4.35%); type: functional; method in brief: as §2
[22] = molecular target: Macrophage colony-stimulating factor 1 receptor (Homo sapiens) (UniProt P07333); assay: Inhibition of CSF1R (unknown origin) at 500 nM
Macrophage colony-stimulating factor 1 receptor (Homo sapiens), sequence (P07333 whole entry): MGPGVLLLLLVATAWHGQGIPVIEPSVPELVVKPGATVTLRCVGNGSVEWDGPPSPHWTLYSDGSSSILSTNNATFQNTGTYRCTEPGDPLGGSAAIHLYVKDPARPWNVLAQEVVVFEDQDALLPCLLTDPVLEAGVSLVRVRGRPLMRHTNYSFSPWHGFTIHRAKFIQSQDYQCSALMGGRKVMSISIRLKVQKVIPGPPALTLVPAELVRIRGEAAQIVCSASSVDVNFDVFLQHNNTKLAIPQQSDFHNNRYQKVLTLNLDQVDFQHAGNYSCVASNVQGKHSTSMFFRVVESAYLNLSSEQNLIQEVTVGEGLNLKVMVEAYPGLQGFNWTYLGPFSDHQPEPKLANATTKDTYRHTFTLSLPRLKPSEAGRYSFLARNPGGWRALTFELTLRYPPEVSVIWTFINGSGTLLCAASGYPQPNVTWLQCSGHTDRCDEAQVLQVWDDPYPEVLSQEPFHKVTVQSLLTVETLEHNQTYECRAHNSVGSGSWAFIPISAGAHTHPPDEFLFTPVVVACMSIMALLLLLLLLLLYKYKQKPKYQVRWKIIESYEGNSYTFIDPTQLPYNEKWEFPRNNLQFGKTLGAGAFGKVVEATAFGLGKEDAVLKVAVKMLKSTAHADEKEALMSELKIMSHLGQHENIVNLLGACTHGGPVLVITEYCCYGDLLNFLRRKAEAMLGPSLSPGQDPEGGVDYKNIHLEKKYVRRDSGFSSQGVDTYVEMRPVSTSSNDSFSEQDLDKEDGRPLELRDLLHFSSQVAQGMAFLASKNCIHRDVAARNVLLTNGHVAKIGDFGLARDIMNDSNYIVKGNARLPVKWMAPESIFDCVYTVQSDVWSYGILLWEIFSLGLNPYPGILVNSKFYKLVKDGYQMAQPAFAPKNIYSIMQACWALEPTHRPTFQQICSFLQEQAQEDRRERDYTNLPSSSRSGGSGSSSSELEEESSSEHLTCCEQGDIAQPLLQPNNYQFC

[23] = molecular target: AMP-activated protein kinase, AMPK (Homo sapiens) (UniProt P54646+O43741+P54619+Q9UGJ0+Q9Y478+Q13131+Q9UGI9); assay: Inhibition of AMPK (unknown origin) at 500 nM; type: protein-complex assay
[24] = system: TMD8; assay: Induction of apoptosis in human TMD8 cells assessed as late apoptotic cells at 1 uM incubated for 24 hrs by AnnexinV-FITC/PE staining based flow cytometry (reference value: 1.44%); type: functional; method in brief: as §2

SMILES	IC50 [1] [µM]	inhibition [2] [%]	IC50 [3] [µM]	IC50 [4] [µM]	IC50 [5] [µM]	inhibition [6] [%]	also measured
O=C(c1ccc(-c2ccc3ncc(-c4ccc5cnccc5c4)n3c2)cc1)N1CCNCC1	6.64	77.7	0.0094	0.0029	8.68	98.7	
N[C@@H]1CCCN(C(=O)c2ccc(-c3ccc4ncc(-c5ccc6cnccc6c5)n4n3)cc2)C1	2.42		0.0094	0.0066	0.4		
O=C(c1ccc(-c2ccc3ncc(-c4ccc5ncccc5c4)n3c2)cc1)N1CCC(N2CCOCC2)CC1		34.9				49.8	
NC1CCN(C(=O)c2ccc(-c3cn4c(-c5ccc6cnccc6c5)cnc4cn3)cc2)CC1	7.57		0.0321	0.0185	12		
N[C@H]1CCCN(C(=O)c2ccc(-c3ccc4ncc(-c5ccc6cnccc6c5)n4c3)cc2)C1	3.46		0.0025	0.0025	6.73		
O=C(c1ccc(-c2ccc3ncc(-c4ccc5ncccc5c4)n3c2)cc1)N1CCC(N2CCCCC2)CC1		2.41				62.8	
N#Cc1ccc(-c2cnc3ccc(-c4ccc(C(=O)N5CCOCC5)cc4)cn23)cc1 [TINODASERTIB]	2.14				1.62		
N[C@@H]1CCCN(C(=O)c2ccc(-c3cn4c(-c5ccc6cnccc6c5)cnc4cn3)cc2)C1	3.1		0.042	0.0267	3.25		
N[C@H]1CCCN(C(=O)c2ccc(-c3cn4c(-c5ccc6cnccc6c5)cnc4cn3)cc2)C1	2.56		0.0273	0.0194	5.19		
O=C(c1ccc(-c2ccc3ncc(-c4ccc5ncccc5c4)n3c2)cc1)N1CCNCC1		49.9				73.5	
O=C(c1ccc(-c2ccc3ncc(-c4cnc5ccccc5c4)n3c2)cc1)N1CCC(N2CCCCC2)CC1		48.8				71	
O=C(c1ccc(-c2ccc3ncc(-c4ccc5cnccc5c4)n3c2)cc1)N1CCC(N2CCOCC2)CC1	4.26	77.7	0.004	0.0032	7.55	87.8	
O=C(c1ccc(-c2ccc3ncc(-c4cnc5ccccc5c4)n3c2)cc1)N1CCOCC1		21	0.154	0.636		71	
N[C@H]1CCCN(C(=O)c2ccc(-c3ccc4ncc(-c5ccc6cnccc6c5)n4n3)cc2)C1	0.39	97.3	0.0023	0.0034	0.409	103	Activity [7]: 0%; Activity [8]: 0%; Activity [9]: 0.037%; Activity [10]: 9.3%; Activity [11]: 19.8%; inhibition [12]: 5.01%; viability at 0.25 µM [13]: 50.2%; viability at 1 µM [14]: 12.5%; inhibition [15]: 4.1%; inhibition [16]: 22.3%; inhibition [17]: 6.5%; viability at 0.5 µM [18]: 44.6%; Activity [19]: 45.9%; Activity [20]: 9.42%; Activity [21]: 30%; inhibition [22]: 11.6%; inhibition [23]: 10.2%; Activity [24]: 78.2%
O=C(c1ccc(-c2ccc3ncc(-c4ccc5cnccc5c4)n3c2)cc1)N1CCOCC1		106	0.007	0.0257		93.7	
N[C@@H]1CCCN(C(=O)c2ccc(-c3ccc4ncc(-c5ccc6cnccc6c5)n4c3)cc2)C1	2.3		0.0077	0.0089	6.28		
O=C(c1ccc(-c2ccc3ncc(-c4cnc5ccccc5c4)n3c2)cc1)N1CCC(N2CCOCC2)CC1		18.7				40.6	
O=C(c1ccc(-c2ccc3ncc(-c4ccc5cnccc5c4)n3c2)cc1)N1CCC(N2CCCCC2)CC1	4.01	74.7	0.0024	0.0015	3.82	92.9	
NC1CCN(C(=O)c2ccc(-c3ccc4ncc(-c5ccc6cnccc6c5)n4c3)cc2)CC1	2.06		0.0052	0.0168	8.3		
O=C(c1ccc(-c2ccc3ncc(-c4cnc5ccccc5c4)n3c2)cc1)N1CCNCC1		68.1	0.0676	0.0512		70.7	
O=C(c1ccc(-c2ccc3ncc(-c4ccc5ncccc5c4)n3c2)cc1)N1CCOCC1		64	0.371	0.216		74.7	
NC1CCN(C(=O)c2ccc(-c3ccc4ncc(-c5ccc6cnccc6c5)n4n3)cc2)CC1	2.08		0.0145	0.0157	0.541		
